Experimental data: PMC6441337 (Journal of controlled release : official journal of the …, 2018)

Legend:
[1] = cited from earlier work
intestinal mucosa = test: Intestinal toxicity by histopathological scoring; type: in vivo; details: mice, oral, 10 mg/kg/d over 7 days
Outline: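 Mice given free test compound or cyclodextrin complexes orally at 10 mg/kg/d for 7 days; PBS group included. Intestine fixed in 10% formalin for 24 h, paraffin-embedded, sectioned at 5 μm and H&E stained. Duodenum examined at 20×. Mucosal damage graded: grade 0, normal villi; grade 1, subepithelial Gruenhagen's space at villus tips; higher grades follow.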

Caco-2 monolayers = test: Caco-2 permeability assay; type: in vitro ADME, Human
Outline: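 Caco-2 cells grown in EMEM with 20% FBS and 1% PenStrep, then seeded on inserts for ~20 days to form confluent monolayers. Free test compound or its cyclodextrin complexes added apically; transport followed over 2 h, plus basolateral-to-apical for efflux. Controls: ranitidine (low), warfarin (high), talinolol (P-gp). Papp = (dQ/dt)/(C0×A); efflux ratio = Papp(B→A)/Papp(A→B). Integrity by TEER with lucifer yellow transport.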

intestine = details: mouse, in vivo, 10 mg/kg; cited from earlier work
advanced LUAD tumors = details: cited from earlier work

Cc1cc(-c2ncc(CC(=O)Nc3ccc(-c4cnccn4)cn3)cc2C)ccn1 [LGK974]
solubility in aqueous environments [1]: poorly soluble
intestinal mucosal damage (histopathological scoring) (intestinal mucosa): Intestinal mucosal damage was observed
permeability across Caco-2 monolayers (Caco-2 monolayers; A → B and B → A, 2 h): high permeability
transepithelial electrical resistance (TEER) after treatment (Caco-2 monolayers; Caco-2 monolayers, 2 h treatment): did not decrease significantly
intestinal toxicity on oral administration (intestine): induces intestinal toxicity
effect in mice with advanced LUAD tumors (advanced LUAD tumors): suppressed Wnt target genes, inhibited tumor growth and proliferation, and extended survival
